# Screens: PubChem BioAssay, The Scripps Research Institute Molecular Screening Center
# Rows were chosen to be rich in hits. Some 2.9% of all compounds tested hit in one or more screens of this group.
# CHO-K1 Ca antag: counter-screen for M1 antagonists: effect in parental CHO-K1 cells; ATP-induced calcium, Fluo-8 fluorescence; inhibition, % at 3 µM; 0.6% of 360,000 active;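 active means inhibition above a per-plate cutoff, the plate's mean sample inhibition plus 3 SD, cut at about 24% in these data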;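 further: 0% = DMSO plus EC80 ATP and 100% = DMSO alone without ATP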
# OX1R antag-1: OX1R (HCRTR1) antagonists, primary screen, fluorescence, CHO/OX1R cells, Fluo-8 calcium, orexin A; Orexin/Hypocretin receptor type 1 (Homo sapiens), O43613; Fluo-8 calcium fluorescence; inhibition, % at 5 µM; 0.43% of 330,000 active; AID 434989, 2010;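 active means inhibition above its plate's threshold, mean inhibition of all tested compounds on the plate plus 3 SD, cut at about 37% in these data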;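 further: 0% = orexin A challenge wells and 100% = SB-334867-A antagonist wells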
# Target sequence (O43613 whole entry, looked up): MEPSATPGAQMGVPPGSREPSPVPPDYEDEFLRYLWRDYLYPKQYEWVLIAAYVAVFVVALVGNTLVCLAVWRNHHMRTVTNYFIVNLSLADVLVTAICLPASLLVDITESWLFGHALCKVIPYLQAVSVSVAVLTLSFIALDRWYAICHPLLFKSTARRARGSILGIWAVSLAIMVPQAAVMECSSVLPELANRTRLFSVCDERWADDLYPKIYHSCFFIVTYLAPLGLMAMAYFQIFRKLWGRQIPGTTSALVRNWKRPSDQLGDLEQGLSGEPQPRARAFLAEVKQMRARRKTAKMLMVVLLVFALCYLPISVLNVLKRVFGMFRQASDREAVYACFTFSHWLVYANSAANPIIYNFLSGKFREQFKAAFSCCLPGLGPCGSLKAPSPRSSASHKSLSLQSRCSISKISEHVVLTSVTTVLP
# M1 PAM parental: nonselective calcium activators in parental CHO-K1 cells, primary screen, counter-screen for M1 PAM project, cell-based, Fluo-8 calcium fluorescence, full deck, 1536-well; ATP EC20; 0% at ATP EC20, 100% at ATP max; activation, % at 3 µM; 0.02% of 360,000 active;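 active means activation above the run cutoff, the mean activation of all test compounds plus 3 SD, cut at about 40% in these data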;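 further: peak over basal fluorescence ratio in a 140 s read after ATP addition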
# OX1R antag-2: antagonists of human orexin 1 receptor (OX1R); Orexin/Hypocretin receptor type 1 (Homo sapiens), O43613; OX1R-expressing cells, FRET antagonist read-out; inhibition, % at 6.6 µM; 1.8% of 330,000 active; AID 485270, 2010; in the data active means inhibition mostly above about 38%, no sharp cut-off; inactive means mostly below about 40%;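 further: 0% = agonist challenge alone and 100% = reference antagonist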
# M1 ag parental: counter-screen for M1 agonists: effect in parental CHO-K1 cells. Fluo-8 calcium fluorescence; scaled to maximal ATP response, vehicle zero. activation, % at 3 µM. 0.48% of 360,000 active. AID 602248, 2012; in the data active means activation above about 15%;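 further: untransfected CHO-K1 host cells lacking M1 receptor as counterscreen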
# CHO parental Ca: ATP-evoked calcium signal inhibitors, parental CHO, primary screen, counter-screen for OX1R antagonist project, cell-based, fluorescence, Fluo-8 calcium dye; parental CHO-K1, ATP-induced calcium, Fluo-8 fluorescence; inhibition, % at 5.6 µM; 0.63% of 330,000 active; AID 463079, 2010;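 active means inhibition above that plate's mean sample inhibition plus 3 SD, cut at about 26% in these data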;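 further: 0% = ATP-challenged DMSO wells and 100% = DMSO wells without ATP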
#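 Test system: untransfected parental CHO cell line. Compound: one dose, 5.6 µM nominal. Detection: intracellular calcium via Fluo-8 no-wash fluorescent dye. Measure: % inhibition. Benchmarks: ATP-challenged DMSO wells low, unchallenged DMSO wells high.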
# The depositor's hits bear a star; nt = no result shown.
SMILES,CHO-K1 Ca antag,OX1R antag-1,M1 PAM parental,OX1R antag-2,M1 ag parental,CHO parental Ca
CC1(C)CN=C(NCc2ccccc2Cl)S1,-5,-18,14,17,0,-17
CCCCCCn1c(O)c(C=NCCN2CCOCC2)c(=O)[nH]c1=O,7,-17,10,29,17*,-2
CC1CCC(C(C)C)C(OC(=O)Cn2c(COc3ccccc3)[n+](C)c3ccccc32)C1 (centres undefined),2,36*,12,16,1,50*
C[C@@H]1CN([C@H](C)CO)C(=O)CCCn2cc(nn2)CO[C@H]1CN(C)C(=O)Oc1cccc2ccccc12,-14,nt,19,nt,0,nt
CC1CCCC(NC(=O)CNC(=S)N2CC3CC(C2)c2cccc(=O)n2C3)C1C (centres undefined),-19,-12,16,-2,1,-3
Cc1nc2cc(-c3ccccc3)nn2c(C)c1CCC(=O)N1CCC2(CC1)OCCO2,24*,-14,-7,6,0,-19
CCC(CC)NC1CCCCC1OC (centres undefined),-3,-2,14,3,3,10
O=C(Nc1c(F)cc(F)cc1F)c1cccn(Cc2ccccc2)c1=O,18,-29,-15,15,0,-16
CCOc1ccc(N=C2SCCCN2C)cc1,-8,-10,11,14,0,-3
CCN(CC)CCOC(=O)c1ccc(N=Cc2c(O)[nH]c(=O)[nH]c2=O)cc1,24*,-7,-6,10,0,15
CC1CN(c2ccc([N+](=O)[O-])c3cccnc23)CC(C)N1 (centres undefined),-7,-24,12,79*,0,5
CC1CCN(S(=O)(=O)c2ccc(NN=C(C#N)C#N)cc2)CC1,nt,25,nt,101*,nt,17
CN1/C(=C\C=C\C2=[N+](C)c3ccc4ccccc4c3C2(C)C)C(C)(C)c2ccccc21,nt,103*,nt,-4,nt,97*
Cc1ccc(-c2cc(-c3ccc(C)cc3)[n+](-c3ccc(C(=O)O)cc3)c(-c3ccc(C)cc3)c2)cc1,0,-10,1,37,4,-11
CC(C)CCn1c(N)c(C(=O)NCc2cccs2)c2nc3ccccc3nc21,-18,-9,18,5,1,-14
C[n+]1c2ccccc2nc2ccc(NCCO)cc21,-15,-17,-6,86*,0,-5
CC(C)CCC1(CN2CCCC2=O)C(=O)NC(=O)NC1=O,-9,-16,13,8,0,-9
O=C(NCCN1CCC2(CC1)C(=O)NCN2c1cccc(F)c1)c1ccc2ccccc2c1,93*,nt,-19,nt,41*,nt
O=C(Nc1ccncc1)c1cccn(Cc2ccccc2)c1=O,11,-23,-12,28,32*,1
O=[N+]([O-])c1cc(O)c(O)c([N+](=O)[O-])c1,-6,-2,25,16,1,-7
O=C(CF)NC(NC(=S)Nc1ccccc1O)C(Cl)(Cl)Cl (centres undefined),5,-15,7,8,0,-14
CC1=CC(=O)OC2CC3OC4C[C@@H](C)C5OC6CC7O[C@]8(C)C/C=C\C9OC%10CC%11OC(CC(C)C%12OCCO%12)CC(O)[C@]%11(C)OC%10CC9OC8C[C@]7(C)O[C@]6(C)CCC5OC4C[C@]3(C)OC12 (some centres undefined),0,-23,-8,5,0,-13
Cc1ccc2c(C)c3ccc4ccccc4c3c[n+]2c1,-10,nt,16,nt,1,nt
O=c1c2ccccc2[se]n1-c1ccccc1,5,23,3,9,0,47*
c1cncc(CNC2CCCCC2)c1,-16,-21,18,11,1,-11
SMILES,CHO-K1 Ca antag,OX1R antag-1,M1 PAM parental,OX1R antag-2,M1 ag parental,CHO parental Ca
Cc1cccc(NP(=O)(Oc2ccccc2)Oc2ccccc2)c1C,-4,4,16,17,17*,-2
Cc1nonc1OCCNCCNc1ccc([N+](=O)[O-])c2cccnc12,-3,-25,14,28,2,-18
COc1cc(N2CCOCC2)ccc1/C=C1\C(=O)NC(=O)N(Cc2ccc3c(c2)OCO3)C1=O,-11,8,13,20,2,5
CN1CCN(c2ccc([N+](=O)[O-])c(N/N=C3\CN4CCC3CC4)c2)CC1,-9,5,7,56*,0,9
COC(=O)C1=C(c2ccc(C(C)=O)cc2)C[C@@H]2CC[C@H]1N2C(=O)NCCCOC(C)C,-14,-16,14,3,0,-8
CN1CCN(c2ccc(F)cc2N)CC1,-10,-10,1,-5,2,-11
Cc1nnc(SCc2nc3ccccc3c(=O)n2-c2ccccc2Cl)n1N,6,-21,-6,11,-1,-11
CCOc1cc2c(cc1OCC)-n1cccc1C(c1ccc(OC)cc1)NC2 (centres undefined),3,-22,14,10,18*,0
CCOc1cc2c(cc1OCC)-n1cccc1C(c1ccc(F)cc1)NC2 (centres undefined),-9,-20,6,6,5,-9
Cc1ccc(/C=C2/C(=O)NC(=O)N(CC3CCCO3)C2=O)s1 (centres undefined),1,-2,14,4,19*,-3
N#CC1=C(N)Oc2c(c(=O)oc3ccccc23)C1c1cccnc1 (centres undefined),-11,-14,6,12,0,-16
CC(=O)N1CCN(c2ccc([N+](=O)[O-])cc2C=C2C(=O)NC(=O)NC2=O)CC1,6,1,0,64*,0,-4
COc1nc(NC(C)C)nc(NC(C)C)n1,-9,-11,17,28,0,9
O=[N+]([O-])c1ccc(N2CCCC2)c2ncccc12,18,4,-20,51,0,-15
O=C(NC(=C(Cl)Cl)P(=O)(c1ccccc1)c1ccccc1)c1ccccc1,-11,-4,20,69*,0,-18
CN1C(=O)C(c2ccc([N+](=O)[O-])cc2[N+](=O)[O-])C(=O)N(C)C1=O,4,-13,-1,44*,2,-1
CCN(CC)S(=O)(=O)c1cc(NC(=O)C(C)N2CC=C(c3ccccc3)CC2)ccc1C (centres undefined),-7,-31,19,11,0,43*
Cc1ccc(C[n+]2c(-c3ccc(C)cc3)cc(-c3ccc(C)cc3)cc2-c2ccc(C)cc2)cc1,17,96*,4,-5,14,98*
CCN1/C(=C/C=C/C2=[N+](CC)c3ccccc3C2(C)C)C(C)(C)c2ccccc21,95*,nt,-15,nt,437*,nt
COc1ccc(-c2cc(-c3ccccc3)[n+](C)c(-c3ccccc3)c2)cc1,6,-18,-6,21,0,-17
O=C(C1CCCN(S(=O)(=O)c2cccc3nsnc23)C1)N1CCC2(CC1)OCCO2 (centres undefined),nt,-14,nt,41*,nt,-12
O=C(Nc1ccc(Br)cc1)c1nn(C23CC4CC(CC(C4)C2)C3)cc1Br,-2,2,6,17,0,-10
